Diaph inh CS: inhibits diaphorase or chemically oxidizes, flagging diaphorase assay artifacts; diaphorase resazurin-to-resorufin fluorescence, NADH, 16 min; bacterial (C. kluyveri) enzyme, not human; inhibition, % at 20 µM; actives 0.69% (n = 190,000); AID 1217;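 active means primary screen inhibition at 20 µM above a set limit, cut at about 50% in these data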;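 further: plate controls were DMSO with full reaction for no effect and wells lacking NADH for full effect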
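System: Diaphorase enzyme from Clostridium kluyveri | Amount: Enzyme working solution with 0.14 U/mL diaphorase | Benchmarks: No-NADH positive control and DMSO neutral control | Signal: Fluorescence of resorufin formed from resazurin, Ex 544/Em 590 nm | Schedule: 16-min room-temperature incubation before reading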
G6PDH counter: inhibits Leuconostoc G6PDH, flagging false hits in G6PDH-based assays; inhibition, % at 5 µM; actives 0.12% (n = 200,000); Purified L. mesenteroides G6PDH, diaphorase/resazurin coupled fluorescence, 45 min
Diaph act CS: diaphorase activation or chemical reduction counter-screen; activation factor at 20 µM; actives 0.005% (n = 190,000); Diaphorase/resazurin coupled assay, resorufin fluorescence, 16 min; hits give high values; 1 = vehicle wells, 0 = NADH-free wells;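 active means diaphorase activity raised at least twofold by the compound at 20 µM; inactive means activation factor below 2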
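Assay system: bacterial diaphorase enzyme (C. kluyveri) / Input: enzyme 0.07 U/mL final / Medium: 50 mM HEPES pH 7.4 with 4.542 mM MgCl2, 0.005% Tween 20 / Doses: single compound dose of 20 µM, 1% DMSO final / Incubation: 16 min enzyme reaction, ambient temperature / Signal: fluorescence, excitation 544 nm and emission 590 nm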
L major viab: Leishmania major promastigote growth inhibition. AID 1063. inhibition, % at 10 µM. actives 9% (n = 200,000). Leishmania major promastigotes, resazurin fluorescence viability;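 further: promastigotes grown with compound for 44 hours at 28 °C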
PfGluPho inh: PfG6PD (Plasmodium falciparum) enzyme inhibition; PfGluPho enzyme, NADPH resazurin-diaphorase fluorescence; inhibition, % at 20 µM; actives 0.78% (n = 350,000); AID 504690;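 active means inhibition reaching at least a set limit at 20 µM in the primary screen, cut at about 59% in these data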;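 further: 0% = DMSO wells with substrate and 100% = DMSO wells lacking glucose-6-phosphate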
DTT redox prof: compounds producing H2O2 with reducing agent – biochemical, NIH compound library profiling, artefact control for MLSCN library redox annotation, primary screen | DTT-dependent redox cycling H2O2, phenol red/HRP absorbance; 100% = 100 µM peroxide control, 0% = buffer | activation, % at 10 µM | actives 0.03% (n = 200,000);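 active means activation of at least 50% relative to the plate's high and low controls in the primary single-dose screen; inactive means activation below 50%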;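 further: compound incubated with DTT at 0.8 mM final as the reducing agent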
Starred values were filed as active, the others as inactive; / = not tested or not shown. The sample as a whole holds a higher share of hits than the screen did. Unless noted, no stated cut-off is given here; in the data, active means inhibition above about 50%; inactive means the rest.

SMILES | Diaph inh CS | G6PDH counter | Diaph act CS | L major viab | PfGluPho inh | DTT redox prof
Cc1ncoc1C(=O)N1CCc2c([nH]c3ccccc23)C1c1ccccc1F (stereo not given) | 14 | 4 | 0.9 | 3 | -14 | -1
Cn1c(=O)[nH]c(=O)c2c1nc(Br)n2C/C=N/Nc1ccccc1 | -14 | 12 | 1.1 | 65* | 3 | 0
O=C(CNC(=O)c1ccc(Cl)cc1)NCC(F)(F)F | -4 | 2 | 1 | 55* | 11 | /
CC(=O)C1C(=O)CC(C)(O)C(C(C)=O)C1c1ccccc1 (stereo not given) | 14 | 7 | 0.9 | 1 | 2 | -1
CN1CCN(CC(O)COC(c2ccc(Cl)cc2)c2ccc(Cl)cc2)CC1 (stereo not given) | / | / | / | / | -2 | /
CC(=O)CSc1nc2nccnc2[nH]1 | / | / | / | / | 4 | /
O=C(NCc1cccc(F)c1)c1ccc(N2C(=O)Cn3c(cc4sccc43)C2=O)cc1 | 11 | -6 | 0.9 | 61* | -14 | 0
CSc1cccc(NC(=O)CSc2ccc(Cl)cc2)c1 | 12 | -1 | 0.9 | 54* | 9 | 0
CCc1cccc2c1NC(=O)C21N2CCCC2C(C(=O)c2ccc3ccccc3c2)C12C(=O)Nc1ccccc12 (stereo not given) | 22 | -3 | 0.8 | 82* | 10 | 0
c1coc(-c2nc3ccccc3nc2-c2ccco2)c1 | 80* | 21 | 0.2 | -7 | 48 | 0
CCOc1nc(N=C(N)N)nc2c(C)cccc12 | -7 | 17 | 1.1 | 100* | 0 | -8
COc1ccc(N2CCN(C3CCCN(C(=O)CSC)C3)CC2)cc1 (stereo not given) | / | / | / | / | 2 | /
O=C(CCN1CCc2ccccc2C1)c1ccc2c(c1)OCCO2 | 6 | 6 | 0.9 | 100* | 5 | -3
CCOCCCn1c(=N)c(C(=O)NCCN2CCOCC2)cc2c(=O)n3cccc(C)c3nc21 | / | / | / | 61* | -10 | 2
Cc1cccc(C(=O)Nc2scc(-c3ccc(Br)cc3)c2C(=O)O)c1 | / | / | / | / | 52 | /
O=[N+]([O-])c1ccc(COc2ccc(-c3[nH]ncc3-c3ccc(Cl)cc3)c(O)c2)cc1 | 0 | -20 | 1 | 73* | 3 | 1
CCN1CCCC1Cn1cnc2c([nH]c3cccc(Cl)c32)c1=O (stereo not given) | 9 | 4 | 0.9 | 81* | -13 | 2
Nc1ccccc1C(=O)NNC(=O)C(=O)/C=C(\O)c1ccccc1 | / | / | / | / | -1 | /
O=C(Nc1ccc2nc(-c3ccco3)c(-c3ccco3)nc2c1)N1CCCCCC1 | 94* | -10 | 0.1 | -7 | 47 | -2
CC(Cc1cccs1)NC(=O)Nc1ccc(F)cc1 (stereo not given) | -5 | 14 | 1.1 | -2 | -14 | 0
CCN1CCN(c2ccc(S(=O)(=O)N(CC)CC)cc2[N+](=O)[O-])CC1 | 4 | 9 | 1 | 95* | 4 | 0
COc1ccc(N=C2SC(CC(=O)Nc3cccc(Cl)c3)C(=O)N2Cc2ccco2)cc1 (stereo not given) | 25 | 14 | 0.8 | 98* | 24 | 0
CCOc1ccc(OCC)c(NC(=O)Cn2c(C)nc3ccccc3c2=O)c1 | 14 | 12 | 0.9 | 40 | -5 | -1
N#Cc1cnn2c(-c3cccc([N+](=O)[O-])c3)ccnc12 | / | / | / | / | 3 | /
CCOC(=O)N1CCN(S(=O)(=O)c2ccc(OC)c(C(=O)N3CCCCC3)c2)CC1 | / | / | / | / | -1 | /
SMILES | Diaph inh CS | G6PDH counter | Diaph act CS | L major viab | PfGluPho inh | DTT redox prof
CN(Cc1ccccc1)C(=O)C1CCN(S(=O)(=O)c2cccc3nonc23)CC1 | / | / | / | / | -14 | /
CC1Cc2ccccc2N1CC(=O)NC(=O)NCc1ccccc1 (stereo not given) | 12 | 9 | 0.9 | 63* | -1 | -2
Cc1ccc(S(=O)(=O)N2CCN(Cc3ccccc3C(F)(F)F)CC2)cc1 | 30 | 4 | 0.7 | 0 | 1 | 2
O=[N+]([O-])c1cc(/C=N\Nc2nccs2)ccc1O | 90* | 4 | 0.1 | -5 | / | 0
CC1(C)CC2CC(C)(CN2S(=O)(=O)c2ccccc2[N+](=O)[O-])C1 (stereo not given) | / | / | / | / | -4 | /
Cc1cc(C)c2ccc(/C=N/O)nc2c1O | / | / | / | / | 8 | /
O=C(O)c1cccc(-n2sc3ccccc3c2=O)c1 | / | / | / | / | 114* | /
COc1ccc(C2CC(c3ccccc3)=NN2C(=O)COC(=O)c2ccc(Cl)nc2)cc1 (stereo not given) | 27 | -31 | 0.7 | 4 | -3 | 1
O=C(CN1CCC(O)(c2ccc3c(c2)OCO3)CC1)NC1CCCCC1 | 10 | 9 | 0.9 | 3 | -11 | 0
CN(C)/C=C1\C(=O)Oc2ccccc2C1=O | / | / | / | / | -6 | /
Clc1ccc(CN2C3=NCCCN3c3ccccc32)cc1Cl | 10 | 12 | 0.9 | 51* | 1 | -1
Cc1cc(C)cc(NC(=O)COc2ccc3c(C)c(Cc4ccccc4)c(=O)oc3c2)c1 | 7 | -9 | 0.9 | 94* | / | 0
CCc1ccc(OCC(O)CN2CCCC2)cc1 (stereo not given) | / | / | / | / | 1 | /
OCC1(Cc2ccccc2C(F)(F)F)CCN(Cc2ccccc2)CC1 | 34 | 6 | 0.7 | 81* | 8 | 0
COc1cc(CNC(=O)C2CCC(=O)N(C3CCCCCC3)C2)cc(OC)c1 (stereo not given) | / | / | / | / | 3 | /
Cc1nc([N+](=O)[O-])cn1CC(=O)Nc1ccc([N+](=O)[O-])cc1 | / | / | / | / | 6 | /
N#Cc1ccc(OCC(=O)NCC2COc3ccccc3O2)cc1 (stereo not given) | / | / | / | / | 4 | /
O=C(Nc1cccc(S(=O)(=O)N2CCOCC2)c1)c1cnccn1 | 4 | -4 | 1 | 24 | -8 | 0
CCOC(=O)N1CCC(NC(=O)C2CCN(C(=O)c3cc4oc(C)cc4n3Cc3c(F)cccc3Cl)CC2)CC1 | 31 | 4 | 0.7 | 75* | -12 | 0
COc1ccc(S(=O)(=O)Cc2ccc(C(=O)N3CCN(Cc4ccccc4)CC3)o2)cc1 | 22 | -3 | 0.8 | 99* | 6 | 0
COc1cc(/C=C/C(=O)c2ccc(F)cc2)cc(OC)c1OC | -6 | 11 | 1.1 | 100* | 9 | 10
O=C(NCCCN1CCOCC1)c1sc2ccccc2c1Cl | 20 | 14 | 0.8 | 80* | -18 | 2
COc1ccc(-c2cc(C(F)(F)F)n3nc(C(=O)NCCCn4ccnc4)cc3n2)cc1 | -7 | 16 | 1.1 | 90* | 7 | 0
O=C(c1ccco1)N(CC1CCCO1)c1nc(-c2ccccc2)cs1 (stereo not given) | 39 | 3 | 0.6 | 12 | 25 | 0
CCOc1ccc(-c2csc(NC(=O)c3ccc(S(=O)(=O)N4CCc5ccccc5C4)cc3)n2)cc1 | 8 | 21 | 0.9 | 5 | -13 | 0
CCc1cc2c(=O)[nH]c(-c3ccccn3)nc2s1 | -1 | 8 | 1 | 99* | -11 | 0

Bioassay records (PubChem)
